In BindingDB's records for doi:10.1021/jm000911j (Universidad De Valencia, 2000) one finds IC50 data, which are given here for two molecules.

In this experiment the target is Acyl carrier protein,/NADH dehydrogenase [ubiquinone] flavoprotein 1, mitochondrial (Bos taurus, UniProt P25708+P52505). As to the kind of experiment: Inhibition of NADH oxidase activity. The procedure, abridged:
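Beef-heart submitochondrial particles (sonicated frozen-thawed mitochondria), preactivated with 300 µM NADH, assayed at 22 °C in 50 mM potassium phosphate pH 7.4, 1 mM EDTA (0.28 nM complex I). Aerobic oxidation of 75 µM NADH with no added quinone, followed at 340 nm. Ethanolic compound added cumulatively, 5 min on ice per step, ethanol ≤2%. IC50 is the final concentration giving 50% inhibition.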

Each structure is given as a SMILES string.

Acyl carrier protein,/NADH dehydrogenase [ubiquinone] flavoprotein 1, mitochondrial, sequence (P25708 21-464 limits assumed, other chains not shown): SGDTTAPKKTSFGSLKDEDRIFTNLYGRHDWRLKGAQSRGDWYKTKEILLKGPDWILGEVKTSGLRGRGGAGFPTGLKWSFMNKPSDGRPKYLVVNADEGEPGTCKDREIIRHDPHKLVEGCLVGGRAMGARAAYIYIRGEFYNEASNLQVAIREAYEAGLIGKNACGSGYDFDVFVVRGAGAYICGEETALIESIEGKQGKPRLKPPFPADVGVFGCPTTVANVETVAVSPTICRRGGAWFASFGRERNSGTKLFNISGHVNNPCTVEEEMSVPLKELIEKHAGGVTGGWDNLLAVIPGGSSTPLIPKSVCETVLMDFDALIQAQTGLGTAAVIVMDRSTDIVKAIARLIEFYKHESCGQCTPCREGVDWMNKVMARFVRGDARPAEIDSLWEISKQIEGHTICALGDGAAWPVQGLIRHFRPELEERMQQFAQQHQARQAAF

Turning to `CCCCCCCCCCC(N=O)[C@H]1CC[C@@H]([C@@H]2CC[C@H]([C@H](O)CCCCCCCCCCC(CC3=C[C@H](C)OC3=O)N=O)O2)O1` (some centres not stated) [3-{13-Hydroxy-2-hydroxyimino-13-[5'-(1-hydroxyimino-undecyl)-octahydro-[2,2']bifuranyl-5-yl]-tridecyl}-5-methyl-5H-furan-2-one(4,24-didehydroxy-4,24-dihydroxyliminorolliniastatin-1)], the IC50 (usually the point on the concentration scale where inhibition reaches its midpoint) worked out at 0.34 nM.

For the molecule `CCCCCCCCCC[C@H](O)[C@H]1CC[C@H]([C@H]2CC[C@H]([C@H](O)CCCCC(CCCCCCCC3=C[C@H](C)OC3=O)N=O)O2)O1` (some centres not stated) [10-oxime-guanacone], the IC50 stood at 0.34 nM.
